Results as given in the M2OR odorant receptor database.

What was measured:
Conditions in all cases: stereoisomer not certain
OR52I1 (Homo sapiens) = target: T1, OR52I1 (Homo sapiens) (UniProt Q8NGK6)
T1 sequence (whole entry): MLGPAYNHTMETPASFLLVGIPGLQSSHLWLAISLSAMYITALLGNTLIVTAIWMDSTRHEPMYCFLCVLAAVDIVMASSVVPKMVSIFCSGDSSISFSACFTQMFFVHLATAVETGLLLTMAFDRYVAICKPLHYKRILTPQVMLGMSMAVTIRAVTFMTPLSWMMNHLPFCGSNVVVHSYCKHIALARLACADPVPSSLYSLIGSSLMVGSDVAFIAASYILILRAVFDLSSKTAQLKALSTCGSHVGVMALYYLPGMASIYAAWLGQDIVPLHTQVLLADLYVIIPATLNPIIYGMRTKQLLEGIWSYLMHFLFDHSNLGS
How it was run: (§1)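 Transient luciferase assays in mammalian cell lines were common, though methods varied by source. The values come from published papers and their supplementary material, with extra details from the original authors when needed. Responsive refers to a measured signal the original authors judged statistically different from baseline, and non-responsive (inactive) to the remainder.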

OR52I2 (Homo sapiens) = target: T2, OR52I2 (Homo sapiens) (UniProt Q8NH67)
T2 sequence (whole entry): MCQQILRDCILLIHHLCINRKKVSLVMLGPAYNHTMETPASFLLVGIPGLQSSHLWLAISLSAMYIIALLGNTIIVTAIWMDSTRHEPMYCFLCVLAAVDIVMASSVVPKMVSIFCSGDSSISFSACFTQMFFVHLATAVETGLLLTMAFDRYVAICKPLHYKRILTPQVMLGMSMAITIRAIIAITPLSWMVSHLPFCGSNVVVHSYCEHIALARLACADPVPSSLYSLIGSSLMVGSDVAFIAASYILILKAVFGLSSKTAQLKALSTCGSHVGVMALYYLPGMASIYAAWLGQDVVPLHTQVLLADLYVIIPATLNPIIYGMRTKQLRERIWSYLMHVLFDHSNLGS
How it was run: as §1

OR52J3 (Homo sapiens) = OR52J3 (Homo sapiens) (UniProt Q8NH60)
Sequence of OR52J3 (Homo sapiens) (Q8NH60 whole entry): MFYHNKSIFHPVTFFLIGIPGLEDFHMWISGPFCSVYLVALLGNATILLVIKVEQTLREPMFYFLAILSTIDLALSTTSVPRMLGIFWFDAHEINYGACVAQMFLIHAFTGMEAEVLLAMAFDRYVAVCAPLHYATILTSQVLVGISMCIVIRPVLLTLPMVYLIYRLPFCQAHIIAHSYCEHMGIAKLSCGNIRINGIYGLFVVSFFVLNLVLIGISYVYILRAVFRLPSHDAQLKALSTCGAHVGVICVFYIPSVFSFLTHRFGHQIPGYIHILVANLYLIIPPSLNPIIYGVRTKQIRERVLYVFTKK
How it was run: as §1

OR52K1 (Homo sapiens) = target: T3, OR52K1 (Homo sapiens) (UniProt Q8NGK4)
T3 sequence (whole entry): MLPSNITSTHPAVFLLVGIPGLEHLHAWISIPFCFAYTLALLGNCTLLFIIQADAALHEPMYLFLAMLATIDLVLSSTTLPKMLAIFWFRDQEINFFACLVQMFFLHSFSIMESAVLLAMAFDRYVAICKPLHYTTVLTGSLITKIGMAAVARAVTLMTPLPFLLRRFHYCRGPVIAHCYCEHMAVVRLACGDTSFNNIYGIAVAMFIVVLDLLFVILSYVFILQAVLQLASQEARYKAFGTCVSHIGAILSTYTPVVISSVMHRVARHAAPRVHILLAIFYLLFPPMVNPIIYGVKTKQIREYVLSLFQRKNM
How it was run: as §1

OR52K2 (Homo sapiens) = target: T4, OR52K2 (Homo sapiens) (UniProt Q8NGK3)
T4 sequence (whole entry): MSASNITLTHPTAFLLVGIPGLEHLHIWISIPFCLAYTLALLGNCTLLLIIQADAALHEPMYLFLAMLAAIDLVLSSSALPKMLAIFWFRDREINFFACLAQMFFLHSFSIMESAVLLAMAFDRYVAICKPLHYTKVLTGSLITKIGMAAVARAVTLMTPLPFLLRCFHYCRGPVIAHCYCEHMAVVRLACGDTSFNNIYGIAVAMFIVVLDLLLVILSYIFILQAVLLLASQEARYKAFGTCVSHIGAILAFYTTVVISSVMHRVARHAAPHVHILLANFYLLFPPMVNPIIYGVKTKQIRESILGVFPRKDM
How it was run: as §1

OR52L1 (Homo sapiens) = target: T5, OR52L1 (Homo sapiens) (UniProt Q8NGH7)
T5 sequence (whole entry): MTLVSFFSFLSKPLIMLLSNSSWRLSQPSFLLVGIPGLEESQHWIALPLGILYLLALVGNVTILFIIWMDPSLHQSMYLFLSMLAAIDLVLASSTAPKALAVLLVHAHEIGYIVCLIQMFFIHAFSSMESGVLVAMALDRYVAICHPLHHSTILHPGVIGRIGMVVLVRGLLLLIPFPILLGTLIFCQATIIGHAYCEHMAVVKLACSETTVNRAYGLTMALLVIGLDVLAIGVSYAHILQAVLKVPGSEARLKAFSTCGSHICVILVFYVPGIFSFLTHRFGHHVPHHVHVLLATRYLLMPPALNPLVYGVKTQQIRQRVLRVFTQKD
How it was run: as §1

OR52M1 (Homo sapiens) = target: T6, OR52M1 (Homo sapiens) (UniProt Q8NGK5)
T6 sequence (whole entry): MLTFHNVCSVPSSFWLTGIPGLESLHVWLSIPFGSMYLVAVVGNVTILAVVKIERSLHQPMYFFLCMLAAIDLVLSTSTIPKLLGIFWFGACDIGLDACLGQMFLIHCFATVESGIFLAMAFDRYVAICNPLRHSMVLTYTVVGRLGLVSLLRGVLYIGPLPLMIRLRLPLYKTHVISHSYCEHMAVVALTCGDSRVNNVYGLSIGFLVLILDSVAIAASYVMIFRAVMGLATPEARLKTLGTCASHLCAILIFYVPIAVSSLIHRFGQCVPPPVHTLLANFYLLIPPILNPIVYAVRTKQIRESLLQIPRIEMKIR
How it was run: as §1

OR52N1 (Homo sapiens) = target: T7, OR52N1 (Homo sapiens) (UniProt Q8NH53)
T7 sequence (whole entry): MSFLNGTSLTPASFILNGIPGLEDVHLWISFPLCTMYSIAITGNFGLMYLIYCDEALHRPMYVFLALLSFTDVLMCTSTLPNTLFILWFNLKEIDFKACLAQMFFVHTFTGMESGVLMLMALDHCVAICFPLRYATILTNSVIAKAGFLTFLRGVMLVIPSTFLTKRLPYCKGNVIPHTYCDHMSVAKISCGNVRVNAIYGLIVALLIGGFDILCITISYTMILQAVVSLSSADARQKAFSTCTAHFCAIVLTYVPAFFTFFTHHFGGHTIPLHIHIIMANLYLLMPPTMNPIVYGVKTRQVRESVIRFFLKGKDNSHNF
How it was run: as §1

OR52N2 (Homo sapiens) = target: T8, OR52N2 (Homo sapiens) (UniProt Q8NGI0)
T8 sequence (whole entry): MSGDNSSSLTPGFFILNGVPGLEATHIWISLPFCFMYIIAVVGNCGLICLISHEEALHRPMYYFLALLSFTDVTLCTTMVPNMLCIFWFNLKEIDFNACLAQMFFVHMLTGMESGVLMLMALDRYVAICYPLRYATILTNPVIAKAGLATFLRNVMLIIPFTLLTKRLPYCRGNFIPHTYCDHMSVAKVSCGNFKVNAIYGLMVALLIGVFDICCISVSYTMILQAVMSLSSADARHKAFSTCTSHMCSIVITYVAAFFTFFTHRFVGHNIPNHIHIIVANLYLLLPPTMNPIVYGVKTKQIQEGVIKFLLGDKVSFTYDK
How it was run: as §1

OR52N4 (Homo sapiens) = target: T9, OR52N4 (Homo sapiens) (UniProt Q8NGI2)
T9 sequence (whole entry): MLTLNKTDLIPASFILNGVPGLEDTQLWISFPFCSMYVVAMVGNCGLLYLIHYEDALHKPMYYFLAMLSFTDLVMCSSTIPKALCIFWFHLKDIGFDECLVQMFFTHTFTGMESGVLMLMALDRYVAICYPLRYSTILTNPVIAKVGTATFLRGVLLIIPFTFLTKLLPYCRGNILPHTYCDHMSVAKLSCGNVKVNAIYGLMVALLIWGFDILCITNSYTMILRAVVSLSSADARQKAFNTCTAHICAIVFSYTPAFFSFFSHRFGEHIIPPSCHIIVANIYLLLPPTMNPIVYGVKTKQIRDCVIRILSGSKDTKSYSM
How it was run: as §1

OR52N5 (Homo sapiens) = target: T10, OR52N5 (Homo sapiens) (UniProt Q8NH56)
T10 sequence (whole entry): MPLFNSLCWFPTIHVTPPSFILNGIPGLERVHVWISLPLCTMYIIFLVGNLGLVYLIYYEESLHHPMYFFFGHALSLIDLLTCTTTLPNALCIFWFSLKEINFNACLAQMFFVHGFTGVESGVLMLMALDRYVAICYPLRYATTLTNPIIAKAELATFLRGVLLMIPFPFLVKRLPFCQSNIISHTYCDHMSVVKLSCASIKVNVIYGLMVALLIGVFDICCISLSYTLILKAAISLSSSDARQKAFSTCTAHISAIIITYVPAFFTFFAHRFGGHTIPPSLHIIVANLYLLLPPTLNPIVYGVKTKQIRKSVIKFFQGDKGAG
How it was run: as §1

OR52R1 (Homo sapiens) = target: T11, OR52R1 (Homo sapiens) (UniProt Q8NGF1)
T11 sequence (whole entry): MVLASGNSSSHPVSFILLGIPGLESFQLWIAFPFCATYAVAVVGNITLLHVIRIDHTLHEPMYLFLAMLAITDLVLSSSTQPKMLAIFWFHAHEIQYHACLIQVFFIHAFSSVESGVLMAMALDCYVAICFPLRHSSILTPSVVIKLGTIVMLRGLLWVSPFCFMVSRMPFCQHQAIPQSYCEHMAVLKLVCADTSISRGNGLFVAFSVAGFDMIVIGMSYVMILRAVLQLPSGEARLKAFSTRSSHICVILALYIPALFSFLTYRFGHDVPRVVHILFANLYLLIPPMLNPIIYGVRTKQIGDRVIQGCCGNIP
How it was run: as §1

OR52W1 (Homo sapiens) = target: T12, OR52W1 (Homo sapiens) (UniProt Q6IF63)
T12 sequence (whole entry): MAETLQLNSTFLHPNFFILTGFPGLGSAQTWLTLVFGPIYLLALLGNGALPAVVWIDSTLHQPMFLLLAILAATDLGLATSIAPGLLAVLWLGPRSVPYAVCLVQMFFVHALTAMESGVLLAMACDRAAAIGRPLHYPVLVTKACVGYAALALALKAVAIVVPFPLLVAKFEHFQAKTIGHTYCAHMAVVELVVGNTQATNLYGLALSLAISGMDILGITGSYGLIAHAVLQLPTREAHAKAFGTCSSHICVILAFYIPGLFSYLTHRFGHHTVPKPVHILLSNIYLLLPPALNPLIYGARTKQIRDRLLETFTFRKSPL
How it was run: as §1

OR56A1 (Homo sapiens) = target: T13, OR56A1 (Homo sapiens) (UniProt Q8NGH5)
T13 sequence (whole entry): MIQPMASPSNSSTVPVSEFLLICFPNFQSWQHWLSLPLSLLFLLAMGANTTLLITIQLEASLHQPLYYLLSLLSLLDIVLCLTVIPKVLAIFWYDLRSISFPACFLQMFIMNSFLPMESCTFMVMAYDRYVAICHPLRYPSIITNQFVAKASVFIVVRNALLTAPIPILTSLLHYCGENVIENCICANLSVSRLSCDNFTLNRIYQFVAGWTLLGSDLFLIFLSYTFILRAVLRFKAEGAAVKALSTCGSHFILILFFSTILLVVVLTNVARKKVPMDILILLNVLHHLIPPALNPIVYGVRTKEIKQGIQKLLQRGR
How it was run: as §1

OR56A3 (Homo sapiens) = target: T14, OR56A3 (Homo sapiens) (UniProt Q8NH54)
T14 sequence (whole entry): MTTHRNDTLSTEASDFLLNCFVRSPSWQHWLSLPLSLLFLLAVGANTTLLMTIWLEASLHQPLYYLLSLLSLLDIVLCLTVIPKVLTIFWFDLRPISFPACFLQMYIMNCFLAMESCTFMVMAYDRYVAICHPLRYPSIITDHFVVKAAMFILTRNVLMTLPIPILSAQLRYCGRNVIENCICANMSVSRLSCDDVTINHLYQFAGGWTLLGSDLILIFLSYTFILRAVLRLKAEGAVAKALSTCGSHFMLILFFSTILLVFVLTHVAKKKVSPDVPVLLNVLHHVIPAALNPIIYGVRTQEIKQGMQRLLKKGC
How it was run: as §1

OR56A5 (Homo sapiens) = target: T15, OR56A5 (Homo sapiens) (UniProt P0C7T3)
T15 sequence (whole entry): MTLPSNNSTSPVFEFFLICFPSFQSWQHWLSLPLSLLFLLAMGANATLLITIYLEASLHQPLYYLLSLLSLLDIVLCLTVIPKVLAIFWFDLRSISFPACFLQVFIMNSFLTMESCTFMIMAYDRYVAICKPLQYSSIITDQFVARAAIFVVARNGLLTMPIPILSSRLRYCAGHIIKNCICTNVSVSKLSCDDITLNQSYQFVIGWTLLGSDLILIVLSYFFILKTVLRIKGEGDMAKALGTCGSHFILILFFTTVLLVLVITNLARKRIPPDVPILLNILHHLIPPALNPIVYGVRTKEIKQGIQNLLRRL
How it was run: as §1

OR56B1 (Homo sapiens) = target: T16, OR56B1 (Homo sapiens) (UniProt Q8NGI3)
T16 sequence (whole entry): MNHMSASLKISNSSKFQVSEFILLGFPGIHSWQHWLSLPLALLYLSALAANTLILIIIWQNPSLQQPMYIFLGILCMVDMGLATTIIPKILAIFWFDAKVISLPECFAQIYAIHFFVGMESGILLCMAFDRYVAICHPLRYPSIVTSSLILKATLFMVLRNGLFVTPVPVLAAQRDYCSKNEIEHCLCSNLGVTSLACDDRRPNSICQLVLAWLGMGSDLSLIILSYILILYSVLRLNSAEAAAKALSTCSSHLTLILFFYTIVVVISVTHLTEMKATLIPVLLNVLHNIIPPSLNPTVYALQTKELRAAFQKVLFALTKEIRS
How it was run: as §1

Measured: odorant receptor agonist call

Cc1cnc(C)c(C)n1
inactive: all assays above

CC1=C(O)C(=O)OC1C (centres undefined)
inactive: all assays above
